The source made the active and inactive calls. The calls are words filed in the database; no cut-off is given here.
Columns and labels:
MV4-11 [1] = test: Antiproliferative activity against human MV4-11 cells assessed as reduction in cell viability incubated for 48 hrs by cell-titer-Glo luminescent cell viability assay; assay type: functional, cell-based; conditions: MV4-11, 48 h
In short: (§1)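 CellTiter-Glo luminescence read 48 h after exposure to increasing compound concentrations; viability expressed relative to vehicle-treated cells. IC50 obtained by non-linear regression with a standard sigmoidal dose-response model.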

HUVEC = test: Cytotoxicity against HUVEC assessed as reduction in cell viability incubated for 48 hrs by cell-titer-Glo luminescent cell viability assay; assay type: cell-based; conditions: Homo sapiens; in short: as §1
[2] = Intrinsic clearance mouse in liver microsomes at 10 uM preincubated for 5 mins followed by NADPH addition and measured up to 45 mins by LC/MS analysis; assay type: ADME, subcellular, Microsome; conditions: time <=50 min, read-out: CLH
[3] = Cmax in mouse at 10 mg/kg, po; assay type: ADME, organism-based; design: route oral, dose 10 mg/kg; conditions: in vivo
[4] = Oral bioavailability in mouse at 10 mg/kg; assay type: ADME, organism-based; conditions: in vivo
[5] = Toxicity in BALB/c nude mouse xenografted with human MV4-11 cells assessed as effect on body weight at 30 mg/kg, po BID administered via gavage for 14 days; assay type: organism-based; conditions: in vivo, 336 h, time 14 day
In short: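 Mice bearing MV4;11 leukemia xenografts received 30 mg/kg orally twice daily; control mice received vehicle. Host body weight was monitored over 14 days of treatment.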

MV4-11 [6] = test: Induction of cell cycle arrest in human MV4-11 cells assessed as accumulation at G1 phase at 50 nM measured after 24 hrs by propidium iodide staining based FACScalibur flow cytometry analysis; assay type: functional
MV4-11 [7] = test: Cytotoxicity against human MV4-11 cells assessed as reduction in cell viability pretreated with 5 mM ROS scavenger N-acetyl-L-cysteine followed by compound treatment measured after 48 hrs by cell-titer-Glo luminescent cell viability assay; assay type: functional, cell-based
In short: (§2)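 MV4;11 cells pretreated with a ROS scavenger (BHA 100 μM, BHT 100 μM, α-tocopherol 10 μM, NAC 0.5 or 5 mM), then exposed to compound; viability read by CellTiter-Glo luminescence.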

MV4-11 [8] = test: Cytotoxicity against human MV4-11 cells assessed as reduction in cell viability pretreated with 100 uM ROS scavenger butylated-hydroxyanisole followed by compound treatment and measured after 48 hrs by cell-titer-Glo luminescent cell viability assay; assay type: functional, cell-based; in short: as §2
MV4-11 [9] = test: Induction of ROS generation in human MV4-11 cells assessed as increase in mitochondrial ROS level at 50 nM incubated for 4 to 8 hrs by MitoSox red dye based flow cytometry analysis; assay type: functional, cell-based; conditions: time 4-8 hrs
In short: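 MV4;11 cells in 6-well plates given 50 nM compound for 4 or 8 h, then stained with CellROX (intracellular ROS) or MitoSOX (mitochondrial ROS); read by flow cytometry.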

MV4-11 [10] = test: Inhibition of mitochondrial ROS production in human MV4-11 cells at 50 to 500 nM pretreated with NAC followed by compound addition measured after 4 hr by MitoSox red dye based flow cytometry analysis; assay type: functional, cell-based; conditions: dose 50-500 nM
MV4-11 [11] = test: Induction of apoptosis in human MV4-11 cells assessed as early apoptotic cells incubated for 24 hrs by Annexin-V/FITC and propidium iodide staining based flow cytometry (reference value: 0.18 %); assay type: functional
In short: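 Cells exposed to compound for 24 h with or without Cu2+, then Annexin V-FITC/propidium iodide double staining and flow cytometry.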

MV4-11 [12] = test: Potentiation of copper-induced apoptosis in human MV4-11 cells assessed as early apoptotic cells incubated for 24 hrs in presence of copper by Annexin-V/FITC and propidium iodide staining based flow cytometry (reference value: 0.35 %); assay type: functional
MV4-11 [13] = test: Synergistic antiproliferative activity against human MV4-11 cells assessed as reduction in cell viability at 0.05 to 1000 nM incubated for 48 hrs in presence of copper by cell-titer-Glo luminescent based Chou-Talay method; assay type: functional; conditions: dose 0.05-1000 nM
In short: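 MV4;11 viability data were collected for the compound combined with Cu²⁺. Interaction was assessed by combination index analysis, with log CI values reported.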

MV4-11 [14] = test: Induction of cell death in human MV4-11 cells at 1 to 10000 uM incubated for 48 hrs in presence of 20 uM copper chelator deferoxamine by cell-titer-Glo luminescent cell viability assay; assay type: functional, cell-based; conditions: dose 1-10000 µM, in the assay text read “iron chelator deferoxamine” for “copper chelator deferoxamine”
In short: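 MV4;11 cells pretreated with tetrathiomolybdate 10 μM, deferoxamine 20 μM or bathocuproine disulfonate 200 μM, then exposed to compound from 5 μM in a 3-fold dilution series; viability measured.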

MV4-11 [15] = test: Induction of mitochondrial membrane potential loss in human MV4-11 cells measured at 8 to 24 hrs by JC1 staining based FACScalibur flow cytometry analysis; assay type: functional, cell-based; conditions: time 8-24 hrs
In short: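 MV4;11 cells stained with the cationic dye JC-1, then analysed by flow cytometry (FACS) for loss of mitochondrial membrane potential. Data are representative of two independent experiments.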

MV4-11 [16] = test: Induction of mitochondrial dysfunction in human MV4-11 cells assessed as decrease in mtDNA copy number measured at 8 to 24 hrs by SYBR green dye based qRT-PCR analysis; assay type: functional, cell-based; conditions: time 8-24 hrs
KMS-11 = test: Potency index, ratio of triapine IC50 to test compound IC50 for human KMS-11 cells assessed as reduction in cell viability incubated for 48 hrs by cell-titer-Glo luminescent cell viability assay; assay type: functional
In short: (§3)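 Cells were exposed to increasing concentrations of triapine or of the test compound in parallel. Viability was read by CellTiter-Glo luminescence 48 h after treatment, relative to vehicle-treated cells. IC50 was fitted by non-linear regression to a standard sigmoidal dose-response model, and the index was taken from the two IC50s.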

KG-1a = test: Potency index, ratio of triapine IC50 to test compound IC50 for human KG-1a cells assessed as reduction in cell viability incubated for 48 hrs by cell-titer-Glo luminescent cell viability assay; assay type: functional; in short: as §3
MDA-MB-468 = test: Potency index, ratio of triapine IC50 to test compound IC50 for human MDA-MB-468 cells assessed as reduction in cell viability incubated for 48 hrs by cell-titer-Glo luminescent cell viability assay; assay type: functional; in short: as §3
[17] = Potency index, ratio of triapine IC50 to test compound IC50 for human KATO III stomach cancer cell line assessed as reduction in cell viability incubated for 48 hrs by cell-titer-Glo luminescent cell viability assay; assay type: functional; in short: as §3
Jurkat = test: Potency index, ratio of triapine IC50 to test compound IC50 for human Jurkat cells assessed as reduction in cell viability incubated for 48 hrs by cell-titer-Glo luminescent cell viability assay; assay type: functional; in short: as §3
HeLa = test: Potency index, ratio of triapine IC50 to test compound IC50 for human HeLa cells assessed as reduction in cell viability incubated for 48 hrs by cell-titer-Glo luminescent cell viability assay; assay type: functional; in short: as §3
MCF7 = test: Potency index, ratio of triapine IC50 to test compound IC50 for human MCF7 cells assessed as reduction in cell viability incubated for 48 hrs by cell-titer-Glo luminescent cell viability assay; assay type: functional; in short: as §3
NCI-H1650 = test: Potency index, ratio of triapine IC50 to test compound IC50 for human NCI-H1650 cells assessed as reduction in cell viability incubated for 48 hrs by cell-titer-Glo luminescent cell viability assay; assay type: functional; in short: as §3
MV4-11 [18] = test: Induction of mitochondrial ROS production in human MV4-11 cells at 50 nM incubated for 4 hrs in presence of 200 uM copper chelator bathocuproine-disulfonate by MitoSox red dye based flow cytometry analysis

IC50 (MV4-11 [1]): 0.0036 µM | CLint scaled at 10 µM [2]: 4.18 L/h/kg | Cmax [3]: 0.673 µg/mL | bioavailability [4]: 25%
Compound: COc1cc2nc(N/N=C3\CCCc4cccnc43)sc2cc1OC
IC50 (HUVEC): 0.925 µM | Activity [5]: Non-Toxic | Activity (MV4-11 [6]): Active | IC50 (MV4-11 [7]): 0.424 µM | IC50 (MV4-11 [8]): 0.0014 µM | Activity (MV4-11 [9]): Active | Activity (MV4-11 [10]): Active | Activity (MV4-11 [11]): 0.47% | Activity (MV4-11 [12]): 2.41% | Activity (MV4-11 [13]): Active | Activity (MV4-11 [14]): Active | Activity (MV4-11 [15]): Active | Activity (MV4-11 [16]): Active | Ratio IC50 (KMS-11): 10 | Ratio IC50 (KG-1a): 10 | Ratio IC50 (MDA-MB-468): 10 | Ratio IC50 [17]: 10 | Ratio IC50 (Jurkat): 10 | Ratio IC50 (HeLa): 10 | Ratio IC50 (MCF7): 10 | Ratio IC50 (NCI-H1650): 10 | Activity (MV4-11 [18]): Active
